# ChEMBL document CHEMBL1122426, “Radioiodine-labeled N,N-dimethyl-N'-(2-hydroxy-3-alkyl-5-iodobenzyl)-1,3-propanediamines for brain perfusion imaging” (J Med Chem, 1983)
# What was measured:
# [1] = The protein binding ability of compound was expressed in Percent free; type: ADME; conditions: read-out: % free
# In short: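 Binding to pooled human serum was measured by equilibrium dialysis. 0.4 mL serum and 0.4 mL 0.15 M phosphate buffer, pH 7.4, were separated by a membrane, and 0.025 μCi radiolabeled diamine was added on the buffer side. Cells were rotated at 37 °C for 18 h, and aliquots from both sides were weighed and counted. % free = buffer/serum radioactivity concentration ratio × 100. The membrane was also counted.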
# Rattus norvegicus [2] = species on record: Rattus norvegicus; assay: Effect of specific activity of compound on biodistribution in rats brain to blood ratio 1 hr after injection at the dose of 6.25 mg value expressed in % dose per gram ratio; type: ADME, organism-based
# In short: (§1)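 Rats received an intravenous injection of the I-125 labeled diamine with added unlabeled carrier (6.25, 2.5, 0.25 or 0.025 mg per dose). At 1 h, organs were counted. Percent dose per organ came from comparing tissue radioactivity with diluted aliquots of the injected dose. Values are the average and range of 3 rats. Brain/blood ratio was taken from % dose per gram, calculated using mean organ weights (brain 1.65 g; blood 18 g).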
# [3] = Biodistribution of [125I]- compound in a monkey liver. 1 hr after intravenous injection. the value expressed in %dose/organ; conditions: simiiformes, in vivo
# Rattus norvegicus [4] = species on record: Rattus norvegicus; assay: Effect of specific activity of compound on biodistribution in rats blood 1 hr after injection at the dose of 6.25 mg value expressed in average % dose per organ; value may range from 0.55 to 0.64; type: ADME, organism-based; conditions: in vivo; in short: as §1
# Rattus norvegicus [5] = species on record: Rattus norvegicus; assay: Effect of specific activity of compound on biodistribution in rats heart 1 hr after injection at the dose of 2.5 mg value expressed in average % dose per organ; value may range from 0.34 to 0.42; type: ADME, organism-based; conditions: in vivo; in short: as §1
# Rattus norvegicus [6] = species on record: Rattus norvegicus; assay: Effect of specific activity of compound on biodistribution in rats brain to blood ratio 1 hr after injection at the dose of 2.5 mg value expressed in % dose per gram ratio; type: ADME, organism-based; in short: as §1
# [7] = Biodistribution of […] compound in a monkey blood. 1 hr after intravenous injection. the value expressed in%dose/organ; type: ADME, organism-based; conditions: simiiformes, in vivo
# In short: (§2)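 Monkey sedated with ketamine and anesthetized with nembutal, then given ~100 μCi [125I] label (~7 mCi/mg) intravenously. Killed 1 h later by nembutal overdose. Organs dissected, weighed and counted. % dose per organ found against diluted injected-dose aliquots; % dose per gram also reported; brain/blood from per-gram values. Single animal.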
# Rattus norvegicus [8] = species on record: Rattus norvegicus; assay: Effect of specific activity of compound on biodistribution in rats thyroid after injection at the dose of 0.025 mg value expressed in average % dose per organ; value may range from 0.15 to 0.17; type: ADME, organism-based, Thyroid gland; conditions: in vivo; in short: as §1
# Rattus norvegicus [9] = assay: Biodistribution of I-125 labeled compound in rat lungs, 2 min after intravenous injection. value expressed in average % dose per organ; value may range from 15.7 to 18.7; type: ADME, organism-based, Lung; conditions: in vivo
# Rattus norvegicus [10] = species on record: Rattus norvegicus; assay: Effect of specific activity of compound on biodistribution in rats liver after injection at the dose of 0.025 mg value expressed in average % dose per organ; value may range from 6.23 to 7.26; type: ADME, organism-based; conditions: in vivo; in short: as §1
# [11] = Biodistribution of [125I]- compound in a monkey brain. 1 hr after intravenous injection. the value expressed in %dose/gram; conditions: simiiformes, in vivo
# Rattus norvegicus [12] = species on record: Rattus norvegicus; assay: Effect of specific activity of compound on biodistribution in rats brain after injection at the dose of 0.025 mg value expressed in average % dose per organ; value may range from 1.39 to 1.56; type: ADME, organism-based; conditions: in vivo; in short: as §1
# Rattus norvegicus [13] = assay: Biodistribution of I-125 labeled compound in rat liver, 1 hr after intravenous injection. value expressed in average % dose per organ; value may range from 6.22 to 7.81; type: ADME, organism-based; conditions: in vivo
# [14] = Biodistribution of [125I]- compound in a monkey heart. 1 hr after intravenous injection. the value expressed in %dose/gram; conditions: simiiformes, in vivo
# Rattus norvegicus [15] = species on record: Rattus norvegicus; assay: Effect of specific activity of compound on biodistribution in rats muscle 1 hr after injection at the dose of 6.25 mg value expressed in average % dose per organ; value may range from 11.5 to 12.9; type: ADME, organism-based, Muscle tissue; conditions: in vivo; in short: as §1
# Rattus norvegicus [16] = species on record: Rattus norvegicus; assay: Effect of specific activity of compound on biodistribution in rats heart after injection at the dose of 0.025 mg value expressed in average % dose per organ; value may range from 0.98 to 1.02; type: ADME, organism-based; conditions: in vivo; in short: as §1
# Rattus norvegicus [17] = assay: Biodistribution of I-125 labeled compound in rat brain to blood ratio, 2 min after intravenous injection, value expressed in % dose per gram ratio; type: ADME, organism-based
# In short: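 Rats given I-125 diamine iv; tissue activity at 2 min or 1 h compared with diluted injected-dose aliquots. % dose per gram approximated as % dose per organ divided by mean organ weight (brain 1.65 g; blood 18 g). Ratio taken from the per-gram values.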
# Rattus norvegicus [18] = species on record: Rattus norvegicus; assay: Distribution coefficient at pH 7.4 in rat; type: ADME, organism-based
# In short: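 Octanol/buffer partition: I-125 labeled diamine mixed with 3 g each of 1-octanol and 0.1 M phosphate buffer at pH 7.0 or 7.4, vortexed 3× 1 min, centrifuged 5 min. Two 0.5 g samples of each layer counted. Value is cpm/g octanol over cpm/g buffer, usually repeated three times.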
# Rattus norvegicus [19] = assay: Biodistribution of I-125 labeled compound in rat blood, 2 min after intravenous injection. value expressed in average % dose per organ; value may range from 2.42 to 2.84; type: ADME, organism-based; conditions: in vivo
# [20] = Biodistribution of [125I]- compound in a monkey kidneys. 1 hr after intravenous injection. the value expressed in%dose/organ; conditions: simiiformes, in vivo
# [21] = Biodistribution of […] compound in a monkey bone. 1 hr after intravenous injection. the value expressed in %dose/organ; type: ADME, organism-based, Bone element; conditions: simiiformes, in vivo; in short: as §2
# Rattus norvegicus [22] = species on record: Rattus norvegicus; assay: Effect of specific activity of compound on biodistribution in rats brain to blood ratio 1 hr after injection at the dose of 0.25 mg value expressed in % dose per gram ratio; type: ADME, organism-based; in short: as §1
# [23] = Biodistribution of [125I]- compound in a monkey bone. 1 hr after intravenous injection. the value expressed in %dose/gram; conditions: simiiformes, in vivo
# Rattus norvegicus [24] = species on record: Rattus norvegicus; assay: Effect of specific activity of compound on biodistribution in rats thyroid 1 hr after injection at the dose of 2.5 mg value expressed in average % dose per organ; value may range from 0.12 to 0.14; type: ADME, organism-based, Thyroid gland; conditions: in vivo; in short: as §1
# Rattus norvegicus [25] = species on record: Rattus norvegicus; assay: Effect of specific activity of compound on biodistribution in rats blood 1 hr after injection at the dose of 0.25 mg value expressed in average % dose per organ; value may range from 0.83 to 0.92; type: ADME, organism-based; conditions: in vivo
# [26] = Biodistribution of [125I]- compound in a monkey liver. 1 hr after intravenous injection. the value expressed in %dose/gram; conditions: simiiformes, in vivo
# [27] = Biodistribution of [125I]- compound in a monkey spleen. 1 hr after intravenous injection. the value expressed in%dose/organ; conditions: simiiformes, in vivo
# Rattus norvegicus [28] = species on record: Rattus norvegicus; assay: Effect of specific activity of compound on biodistribution in rats heart 1 hr after injection at the dose of 0.25 mg value expressed in average % dose per organ 0.69 to 0.74; type: ADME, organism-based; conditions: in vivo; in short: as §1
# Rattus norvegicus [29] = species on record: Rattus norvegicus; assay: Effect of specific activity of compound on biodistribution in rats liver 1 hr after injection at the dose of 2.5 mg value expressed in average % dose per organ; value may range from 17.1 to 20.7; type: ADME, organism-based; conditions: in vivo; in short: as §1
# Rattus norvegicus [30] = assay: Biodistribution of I-125 labeled compound in rat brain, 2 min after intravenous injection. value expressed in average % dose per organ; value may range from 1.71 to 1.95; type: ADME, organism-based; conditions: in vivo
structure (smiles),measurement,setting,value
Cc1cc(I)cc(CNCCCN(C)C)c1O,fraction unbound,[1],0.483
same,Ratio,Rattus norvegicus [2],43%
same,Dose per organ,[3],19.7%
same,Average dose per organ,Rattus norvegicus [4],0.61%
same,Average dose per organ,Rattus norvegicus [5],0.38%
same,Ratio,Rattus norvegicus [6],37.3%
same,Dose per organ,[7],1.23%
same,Average dose per organ,Rattus norvegicus [8],0.16%
same,Average dose per organ,Rattus norvegicus [9],16.9%
same,Average dose per organ,Rattus norvegicus [10],6.74%
same,Dose/g,[11],0.0349%
same,Average dose per organ,Rattus norvegicus [12],1.47%
same,Average dose per organ,Rattus norvegicus [13],7.14%
same,Dose/g,[14],0.218%
same,Average dose per organ,Rattus norvegicus [15],12.3%
same,Average dose per organ,Rattus norvegicus [16],1%
same,Ratio,Rattus norvegicus [17],7.35%
same,Distribution coefficient,Rattus norvegicus [18],11.6
same,Average dose per organ,Rattus norvegicus [19],2.63%
same,Dose per organ,[20],16.1%
same,Dose per organ,[21],1.53%
same,Ratio,Rattus norvegicus [22],22.8%
same,Dose/g,[23],0.00168%
same,Average dose per organ,Rattus norvegicus [24],0.13%
same,Average dose per organ,Rattus norvegicus [25],0.88%
same,Dose/g,[26],0.149%
same,Dose per organ,[27],2.39%
same,Average dose per organ,Rattus norvegicus [28],0.72%
same,Average dose per organ,Rattus norvegicus [29],18.9%
same,Average dose per organ,Rattus norvegicus [30],1.8%
